Square brackets hold non-standard residues; d marks the D form. Peptide text beside a SMILES is read from it. * marks the point of attachment. Fumaroyl(AlaGlyPheOH) = C[C@H](NC(=O)/C=C/C(=O)*)C(=O)NCC(=O)N[C@@H](Cc1ccccc1)C(=O)O; Chg = N[C@H](C(=O)O)C1CCCCC1; Dap = NC[C@H](N)C(=O)O

Test [1] is described as follows: Inhibition of Plasmodium falciparum falcipain-2 after 12 hrs by fluorescence spectroscopy-based on-bead assay. On the set-up: concentration or dose not given beside the values. The settings on record: concentration not given here. In a few lines:
(§1)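 Library members on resin (PEGA, theoretical loading 0.40 mmol/g; added as DMSO suspension, 0.64 mM final inhibitor) preincubated with enzyme 12 h, then Cbz-Phe-Arg-AMC 40 μM added; AMC release followed by fluorescence (ex 380/em 460 nm). Kinetics compared with inhibitor-free amino-PEGA resin.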

Test [2] concerns the target Rhodesain (Trypanosoma brucei rhodesiense) (UniProt Q95PM0). Description: Inhibition of Trypanosoma brucei rhodesiense rhodesain after 12 hrs by fluorescence spectroscopy-based on-bead assay. Also on record: concentration or dose not given beside the values. The following applies: concentration not given here. In a few lines: as §1

Sequence of Rhodesain (Trypanosoma brucei rhodesiense) (Q95PM0 1-450): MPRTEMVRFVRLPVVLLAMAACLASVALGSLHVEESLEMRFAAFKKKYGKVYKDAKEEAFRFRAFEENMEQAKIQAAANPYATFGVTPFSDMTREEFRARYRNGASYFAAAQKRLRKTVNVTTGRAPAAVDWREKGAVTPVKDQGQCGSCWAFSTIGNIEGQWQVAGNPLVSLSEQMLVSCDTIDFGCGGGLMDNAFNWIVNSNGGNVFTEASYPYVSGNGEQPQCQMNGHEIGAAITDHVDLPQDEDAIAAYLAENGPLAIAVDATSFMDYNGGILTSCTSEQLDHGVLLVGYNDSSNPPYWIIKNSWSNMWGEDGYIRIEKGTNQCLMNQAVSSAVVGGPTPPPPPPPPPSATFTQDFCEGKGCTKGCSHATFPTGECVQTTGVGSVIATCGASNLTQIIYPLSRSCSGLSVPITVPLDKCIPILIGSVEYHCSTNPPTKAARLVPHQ

For the compound `CC(C)C[C@H](NC(=O)[C@@H](NC(=O)[C@H](C)NC(=O)/C=C/C(=O)NCC(=O)NCC(=O)N[C@@H](Cc1ccccc1)C(=O)O)c1ccccc1)C(=O)N[C@H](C(N)=O)C(C)C` (HELM PEPTIDE1{[O=C(/C=C/C(=O)[*:2])NCC(=O)NCC(=O)N[C@@H](Cc1ccccc1)C(=O)O].A.[Phg].L.V.[am]}$$$$V2.0), the figures for the inhibition in test [1] and in test [2] were 53% and 54%, respectively.
Regarding `CC(C)C[C@H](NC(=O)[C@H](Cc1ccccc1)NC(=O)/C=C/C(=O)NCC(=O)NCC(=O)N[C@@H](Cc1ccccc1)C(=O)O)C(=O)N[C@@H](C)C(=O)N[C@H](C(N)=O)C(C)C` (HELM PEPTIDE1{[O=C(/C=C/C(=O)[*:2])NCC(=O)NCC(=O)N[C@@H](Cc1ccccc1)C(=O)O].F.L.A.V.[am]}$$$$V2.0), the inhibition worked out at 45% in test [1] and 71% in test [2].
In the case of `CC(C)[C@H](NC(=O)[C@H](C)NC(=O)[C@H](Cc1ccccc1)NC(=O)[C@H](C)NC(=O)/C=C/C(=O)NCC(=O)NCC(=O)N[C@@H](Cc1ccccc1)C(=O)O)C(N)=O` (HELM PEPTIDE1{[O=C(/C=C/C(=O)[*:2])NCC(=O)NCC(=O)N[C@@H](Cc1ccccc1)C(=O)O].A.F.A.V.[am]}$$$$V2.0), the inhibition in test [1] came to 44%; in test [2] it was 45%.
On the same counts, the results for `CC(=O)NC[C@H](NC(=O)/C=C/C(=O)N[C@@H](C)C(=O)NCC(=O)N[C@@H](Cc1ccccc1)C(=O)O)C(=O)N[C@H](C(=O)N[C@@H](CC(C)C)C(=O)N[C@H](C(N)=O)C(C)C)C1CCCCC1` ({Fumaroyl(AlaGlyPheOH)}-[Dap](Ac)[Chg]LV-NH2) are 56% and 51%.
The like results for `CC[C@H](C)[C@H](NC(=O)[C@H](CCC(N)=O)NC(=O)/C=C/C(=O)N[C@@H](C)C(=O)NCC(=O)N[C@@H](Cc1ccccc1)C(=O)O)C(=O)N[C@@H](CC(C)C)C(=O)N[C@H](C(N)=O)C(C)C` (HELM PEPTIDE1{[C[C@H](NC(=O)/C=C/C(=O)[*:2])C(=O)NCC(=O)N[C@@H](Cc1ccccc1)C(=O)O].Q.I.L.V.[am]}$$$$V2.0) were, in that order, 46% and 47%.
The like results for `CC(C)[C@H](NC(=O)[C@@H](NC(=O)[C@@H](NC(=O)[C@H](C)NC(=O)/C=C/C(=O)NCC(=O)NCC(=O)N[C@@H](Cc1ccccc1)C(=O)O)c1ccccc1)C(C)C)C(N)=O` (HELM PEPTIDE1{[O=C(/C=C/C(=O)[*:2])NCC(=O)NCC(=O)N[C@@H](Cc1ccccc1)C(=O)O].A.[Phg].V.V.[am]}$$$$V2.0) were, in that order, 56% and 36%.
Turning to `CC(C)[C@H](NC(=O)[C@@H](NC(=O)[C@H](Cc1ccccc1)NC(=O)[C@H](C)NC(=O)/C=C/C(=O)N[C@@H](C)C(=O)NCC(=O)N[C@@H](Cc1ccccc1)C(=O)O)C(C)C)C(N)=O` (HELM PEPTIDE1{[C[C@H](NC(=O)/C=C/C(=O)[*:2])C(=O)NCC(=O)N[C@@H](Cc1ccccc1)C(=O)O].A.F.V.V.[am]}$$$$V2.0), the figures for the inhibition in test [1] and in test [2] were 35% and 55%, respectively.
As for `CC[C@H](C)[C@H](NC(=O)[C@H](CNC(C)=O)NC(=O)/C=C/C(=O)N[C@@H](C)C(=O)NCC(=O)N[C@@H](Cc1ccccc1)C(=O)O)C(=O)N[C@@H](CC(C)C)C(=O)N[C@H](C(N)=O)C(C)C` (HELM PEPTIDE1{[C[C@H](NC(=O)/C=C/C(=O)[*:2])C(=O)NCC(=O)N[C@@H](Cc1ccccc1)C(=O)O].[O=C([C@H](CN[*:3])N[*:1])[*:2]].I.L.V.[am]}|PEPTIDE2{[ac]}$PEPTIDE1,PEPTIDE2,2:R3-1:R2$$$V2.0), the inhibition in test [1] turned out to be 32%; in test [2] it was 61%.
The like results for `CC(C)[C@H](NC(=O)[C@H](C)NC(=O)[C@@H](NC(=O)[C@H](C)NC(=O)/C=C/C(=O)NCC(=O)NCC(=O)N[C@@H](Cc1ccccc1)C(=O)O)C1CCCCC1)C(N)=O` (HELM PEPTIDE1{[O=C(/C=C/C(=O)[*:2])NCC(=O)NCC(=O)N[C@@H](Cc1ccccc1)C(=O)O].A.[O=C([C@@H](N[*:1])C1CCCCC1)[*:2]].A.V.[am]}$$$$V2.0) were, in that order, 31% and 26%.
The like results for `CC(C)[C@H](NC(=O)[C@@H](NC(=O)[C@@H](NC(=O)[C@H](C)NC(=O)/C=C/C(=O)NCC(=O)NCC(=O)N[C@@H](Cc1ccccc1)C(=O)O)C1CCCCC1)C(C)C)C(N)=O` (HELM PEPTIDE1{[O=C(/C=C/C(=O)[*:2])NCC(=O)NCC(=O)N[C@@H](Cc1ccccc1)C(=O)O].A.[O=C([C@@H](N[*:1])C1CCCCC1)[*:2]].V.V.[am]}$$$$V2.0) were, in that order, 54% and 40%.
In the case of `CC[C@H](C)[C@H](NC(=O)[C@H](Cc1ccccc1)NC(=O)/C=C/C(=O)N[C@@H](C)C(=O)NCC(=O)N[C@@H](Cc1ccccc1)C(=O)O)C(=O)N[C@@H](C)C(=O)N[C@H](C(N)=O)C(C)C` (HELM PEPTIDE1{[C[C@H](NC(=O)/C=C/C(=O)[*:2])C(=O)NCC(=O)N[C@@H](Cc1ccccc1)C(=O)O].F.I.A.V.[am]}$$$$V2.0), the inhibition in test [1] came out at 29%; in test [2], 40%.
Consider `CC[C@H](C)[C@H](NC(=O)[C@H](CC(N)=O)NC(=O)/C=C/C(=O)N[C@@H](C)C(=O)NCC(=O)N[C@@H](Cc1ccccc1)C(=O)O)C(=O)N[C@@H](CC(C)C)C(=O)N[C@H](C(N)=O)C(C)C` (HELM PEPTIDE1{[C[C@H](NC(=O)/C=C/C(=O)[*:2])C(=O)NCC(=O)N[C@@H](Cc1ccccc1)C(=O)O].N.I.L.V.[am]}$$$$V2.0), for which the inhibition was determined as 47% in test [1] and 60% in test [2].
With `CC(C)C[C@H](NC(=O)[C@@H](NC(=O)[C@H](C)NC(=O)/C=C/C(=O)NCC(=O)NCC(=O)N[C@@H](Cc1ccccc1)C(=O)O)C1CCCCC1)C(=O)N[C@H](C(N)=O)C(C)C` (HELM PEPTIDE1{[O=C(/C=C/C(=O)[*:2])NCC(=O)NCC(=O)N[C@@H](Cc1ccccc1)C(=O)O].A.[O=C([C@@H](N[*:1])C1CCCCC1)[*:2]].L.V.[am]}$$$$V2.0), the inhibition in test [1] amounted to 43%; in test [2], 60%.
On the same counts, the results for `CC(C)C[C@H](NC(=O)[C@@H](NC(=O)[C@H](Cc1ccccc1)NC(=O)/C=C/C(=O)N[C@@H](C)C(=O)NCC(=O)N[C@@H](Cc1ccccc1)C(=O)O)C1CCCCC1)C(=O)N[C@H](C(N)=O)C(C)C` (HELM PEPTIDE1{[C[C@H](NC(=O)/C=C/C(=O)[*:2])C(=O)NCC(=O)N[C@@H](Cc1ccccc1)C(=O)O].F.[O=C([C@@H](N[*:1])C1CCCCC1)[*:2]].L.V.[am]}$$$$V2.0) are 56% and 49%.
On the same counts, the results for `CC[C@H](C)[C@H](NC(=O)[C@H](CC(N)=O)NC(=O)/C=C/C(=O)NCC(=O)NCC(=O)N[C@@H](Cc1ccccc1)C(=O)O)C(=O)N[C@@H](C)C(=O)N[C@H](C(N)=O)C(C)C` (HELM PEPTIDE1{[O=C(/C=C/C(=O)[*:2])NCC(=O)NCC(=O)N[C@@H](Cc1ccccc1)C(=O)O].N.I.A.V.[am]}$$$$V2.0) are 63% and 55%.
The like results for `CC(C)C[C@H](NC(=O)[C@H](C)NC(=O)/C=C/C(=O)N[C@@H](C)C(=O)NCC(=O)N[C@@H](Cc1ccccc1)C(=O)O)C(=O)N[C@@H](C)C(=O)N[C@H](C(N)=O)C(C)C` (HELM PEPTIDE1{[C[C@H](NC(=O)/C=C/C(=O)[*:2])C(=O)NCC(=O)N[C@@H](Cc1ccccc1)C(=O)O].A.L.A.V.[am]}$$$$V2.0) were, in that order, 62% and 31%.
Regarding `CC[C@H](C)[C@H](NC(=O)[C@H](C)NC(=O)/C=C/C(=O)N[C@@H](C)C(=O)NCC(=O)N[C@@H](Cc1ccccc1)C(=O)O)C(=O)N[C@H](C(=O)N[C@H](C(N)=O)C(C)C)C(C)C` (HELM PEPTIDE1{[C[C@H](NC(=O)/C=C/C(=O)[*:2])C(=O)NCC(=O)N[C@@H](Cc1ccccc1)C(=O)O].A.I.V.V.[am]}$$$$V2.0), the inhibition turned out to be 30% in test [1] and 34% in test [2].
On the same counts, the results for `CC(C)[C@H](NC(=O)[C@H](C)NC(=O)[C@H](Cc1ccccc1)NC(=O)[C@H](CCC(N)=O)NC(=O)/C=C/C(=O)NCC(=O)NCC(=O)N[C@@H](Cc1ccccc1)C(=O)O)C(N)=O` (HELM PEPTIDE1{[O=C(/C=C/C(=O)[*:2])NCC(=O)NCC(=O)N[C@@H](Cc1ccccc1)C(=O)O].Q.F.A.V.[am]}$$$$V2.0) are 54% and 41%.
The like results for `CC(C)[C@H](NC(=O)[C@H](C)NC(=O)[C@@H](NC(=O)[C@H](Cc1ccccc1)NC(=O)/C=C/C(=O)N[C@@H](C)C(=O)NCC(=O)N[C@@H](Cc1ccccc1)C(=O)O)c1ccccc1)C(N)=O` (HELM PEPTIDE1{[C[C@H](NC(=O)/C=C/C(=O)[*:2])C(=O)NCC(=O)N[C@@H](Cc1ccccc1)C(=O)O].F.[Phg].A.V.[am]}$$$$V2.0) were, in that order, 34% and 47%.
The like results for `CC(C)C[C@H](NC(=O)[C@@H](NC(=O)[C@H](C)NC(=O)/C=C/C(=O)N[C@@H](C)C(=O)NCC(=O)N[C@@H](Cc1ccccc1)C(=O)O)c1ccccc1)C(=O)N[C@H](C(N)=O)C(C)C` (HELM PEPTIDE1{[C[C@H](NC(=O)/C=C/C(=O)[*:2])C(=O)NCC(=O)N[C@@H](Cc1ccccc1)C(=O)O].A.[Phg].L.V.[am]}$$$$V2.0) were, in that order, 55% and 72%.
Regarding `CC[C@H](C)[C@H](NC(=O)[C@H](Cc1ccccc1)NC(=O)/C=C/C(=O)NCC(=O)NCC(=O)N[C@@H](Cc1ccccc1)C(=O)O)C(=O)N[C@@H](CC(C)C)C(=O)N[C@H](C(N)=O)C(C)C` (HELM PEPTIDE1{[O=C(/C=C/C(=O)[*:2])NCC(=O)NCC(=O)N[C@@H](Cc1ccccc1)C(=O)O].F.I.L.V.[am]}$$$$V2.0), the inhibition in test [1] was found to be 58%; in test [2], 73%.
On the same counts, the results for `CC(=O)NC[C@H](NC(=O)/C=C/C(=O)N[C@@H](C)C(=O)NCC(=O)N[C@@H](Cc1ccccc1)C(=O)O)C(=O)N[C@H](C(=O)N[C@H](C(=O)N[C@H](C(N)=O)C(C)C)C(C)C)C1CCCCC1` ({Fumaroyl(AlaGlyPheOH)}-[Dap](Ac)[Chg]VV-NH2) are 40% and 46%.
